Results taken from ChEMBL document CHEMBL1138179, “Discovery of a novel nonphosphorylated pentapeptide motif displaying high affinity for Grb2-SH2 domain by the utilization of 3'-substituted tyrosine derivatives” (J Med Chem, 2006).
Numbered stars: 1 amine (or outer) side, 2 acyl side, 3 side chain; on linkers, the order of the positions; unused ones are H or OH. Bridge positions count the residues as written; N and C are the ends. Square brackets hold non-standard residues; d marks the D form. Peptide text beside a SMILES is read from it. Tyr(3-NO2) = N[C@@H](Cc1ccc(O)c([N+](=O)[O-])c1)C(=O)O; X1 = O=C(O)c1cc(C[C@H](N[*:1])C(=O)[*:2])ccc1O; Tyr(3-OMe) = COc1cc(C[C@H](N)C(=O)O)ccc1O; Tyr(3-NH2) = Nc1cc(C[C@H](N)C(=O)O)ccc1O; Dopa = N[C@@H](Cc1ccc(O)c(O)c1)C(=O)O; Gla = N[C@@H](CC(C(=O)O)C(=O)O)C(=O)O; Aad = N[C@@H](CCCC(=O)O)C(=O)O; Ac6c = NC1(C(=O)O)CCCCC1; Ava = NCCCCC(=O)O; βAla = NCCC(=O)O

These compounds were tested against Growth factor receptor-bound protein 2 (Homo sapiens, UniProt P62993) (assay: Inhibition of recombinant GRB2-SH2 domain). Settings: not given.
Growth factor receptor-bound protein 2, sequence (P62993 whole entry, the tested form may be a part): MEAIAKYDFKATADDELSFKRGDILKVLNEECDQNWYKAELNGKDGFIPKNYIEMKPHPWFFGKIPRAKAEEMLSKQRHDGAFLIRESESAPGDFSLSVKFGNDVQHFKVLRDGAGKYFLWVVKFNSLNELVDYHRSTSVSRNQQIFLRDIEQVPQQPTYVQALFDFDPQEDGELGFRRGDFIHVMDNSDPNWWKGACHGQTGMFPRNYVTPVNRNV
Summary of the method: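 Competitive SPR (BIAcore 3000): inhibitor premixed with recombinant Grb2-SH2 protein; binding at equilibrium measured to immobilized biotinylated SHC pTyr317 phosphopeptide (biotinyl-DDPS-pY-VNVQ). IC50 = concentration giving half-maximal competition; mean of at least two independent experiments.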
`CC(C)C[C@@H]1NC(=O)[C@H](CCCC(=O)O)NC(=O)CSC[C@@H](C(N)=O)NC(=O)CCCCNC(=O)[C@H](CC(N)=O)NC(=O)C2(CCCCC2)NC(=O)[C@H](Cc2ccc(O)c(O)c2)NC1=O` ({CH2CO}-[Aad]L[Dopa][Ac6c]N[Ava]C-NH2; thioether N-7) gave an IC50 of 135 µM. `CC(C)C[C@@H]1NC(=O)[C@H](CC(C(=O)O)C(=O)O)NC(=O)CSC[C@@H](C(N)=O)NC(=O)[C@H](CC(N)=O)NC(=O)C2(CCCCC2)NC(=O)[C@H](Cc2ccc(O)c(N)c2)NC1=O` ({CH2CO}-[Gla]L[Tyr(3-NH2)][Ac6c]NC-NH2; thioether N-6) showed an IC50 of 22.5 µM. Compound `CC(C)C[C@@H]1NC(=O)[C@H](CC(C(=O)O)C(=O)O)NC(=O)C[S+]([O-])C[C@H](C(N)=O)NC(=O)CCNC(=O)[C@H](CC(N)=O)NC(=O)C2(CCCCC2)NC(=O)[C@H](Cc2ccc(O)c(N)c2)NC1=O` (stereo partly drawn) has an IC50 of 11.2 µM. Work on `CC(C)C[C@@H]1NC(=O)[C@H](CC(C(=O)O)C(=O)O)NC(=O)CSC[C@@H](C(N)=O)NC(=O)CCNC(=O)[C@H](CC(N)=O)NC(=O)C2(CCCCC2)NC(=O)[C@H](Cc2ccc(O)c(N)c2)NC1=O` ({CH2CO}-[Gla]L[Tyr(3-NH2)][Ac6c]N[βAla]C-NH2; thioether N-7) yielded an IC50 of 1.02 µM. `CC(C)C[C@@H]1NC(=O)[C@H](CC(C(=O)O)C(=O)O)NC(=O)CSC[C@@H](C(N)=O)NC(=O)CCCCNC(=O)[C@H](CC(N)=O)NC(=O)C2(CCCCC2)NC(=O)[C@H](Cc2ccc(O)c(N)c2)NC1=O` ({CH2CO}-[Gla]L[Tyr(3-NH2)][Ac6c]N[Ava]C-NH2; thioether N-7) gave an IC50 of 0.19 µM. Work on `CC(C)C[C@@H]1NC(=O)[C@H](CCCC(=O)O)NC(=O)C[S+]([O-])C[C@@H](C(N)=O)NC(=O)CCCCNC(=O)[C@H](CC(N)=O)NC(=O)C2(CCCCC2)NC(=O)[C@H](Cc2ccc(O)c(C(=O)O)c2)NC1=O` (stereo partly drawn) yielded an IC50 of 16 µM. `COc1cc(C[C@@H]2NC(=O)[C@H](CC(C)C)NC(=O)[C@H](CCCC(=O)O)NC(=O)C[S+]([O-])C[C@H](C(N)=O)NC(=O)CCCCNC(=O)[C@H](CC(N)=O)NC(=O)C3(CCCCC3)NC2=O)ccc1O` (stereo partly drawn) was tested, and the IC50 was > 1000 µM. For `CC(C)C[C@@H]1NC(=O)[C@H](CCCC(=O)O)NC(=O)C[S+]([O-])C[C@@H](C(N)=O)NC(=O)CCCCNC(=O)[C@H](CC(N)=O)NC(=O)C2(CCCCC2)NC(=O)[C@H](Cc2ccc(O)cc2)NC1=O` (stereo partly drawn), the IC50 was 77 µM. With `CC(C)C[C@@H]1NC(=O)[C@H](CCCC(=O)O)NC(=O)C[S+]([O-])C[C@H](C(N)=O)NC(=O)CCCCNC(=O)[C@H](CC(N)=O)NC(=O)C2(CCCCC2)NC(=O)[C@H](Cc2ccc(O)c(N)c2)NC1=O` (stereo partly drawn) the IC50 was 14 µM. For `CC(C)C[C@@H]1NC(=O)[C@H](CCCC(=O)O)NC(=O)C[S+]([O-])C[C@H](C(N)=O)NC(=O)CCCCNC(=O)[C@H](CC(N)=O)NC(=O)C2(CCCCC2)NC(=O)[C@H](Cc2ccc(O)c([N+](=O)[O-])c2)NC1=O` (stereo partly drawn), the IC50 was 265 µM. `CC(C)C[C@@H]1NC(=O)[C@H](CCCC(=O)O)NC(=O)C[S+]([O-])C[C@@H](C(N)=O)NC(=O)CCCCNC(=O)[C@H](CC(N)=O)NC(=O)C2(CCCCC2)NC(=O)[C@H](Cc2ccc(O)c(N)c2)NC1=O` (stereo partly drawn) was tested, and the IC50 was 3.9 µM. Compound `CC(C)C[C@@H]1NC(=O)[C@H](CC(C(=O)O)C(=O)O)NC(=O)C[S+]([O-])C[C@H](C(N)=O)NC(=O)CCCCNC(=O)[C@H](CC(N)=O)NC(=O)C2(CCCCC2)NC(=O)[C@H](Cc2ccc(O)c(N)c2)NC1=O` (stereo partly drawn) has an IC50 of 1.55 µM. With `CC(C)C[C@@H]1NC(=O)[C@H](CCCC(=O)O)NC(=O)CSC[C@@H](C(N)=O)NC(=O)CCCCNC(=O)[C@H](CC(N)=O)NC(=O)C2(CCCCC2)NC(=O)[C@H](Cc2ccc(O)c([N+](=O)[O-])c2)NC1=O` ({CH2CO}-[Aad]L[Tyr(3-NO2)][Ac6c]N[Ava]C-NH2; thioether N-7) the IC50 was 182 µM. In the case of `CC(C)C[C@@H]1NC(=O)[C@H](CCCC(=O)O)NC(=O)C[S+]([O-])C[C@H](C(N)=O)NC(=O)CCCCNC(=O)[C@H](CC(N)=O)NC(=O)C2(CCCCC2)NC(=O)[C@H](Cc2ccc(O)c(O)c2)NC1=O` (stereo partly drawn), the IC50 is reported as 550 µM. For `COc1cc(C[C@@H]2NC(=O)[C@H](CC(C)C)NC(=O)[C@H](CCCC(=O)O)NC(=O)C[S+]([O-])C[C@@H](C(N)=O)NC(=O)CCCCNC(=O)[C@H](CC(N)=O)NC(=O)C3(CCCCC3)NC2=O)ccc1O` (stereo partly drawn), the IC50 was 97 µM. With `CC(C)C[C@@H]1NC(=O)[C@H](CC(C(=O)O)C(=O)O)NC(=O)C[S+]([O-])C[C@H](C(N)=O)NC(=O)[C@H](CC(N)=O)NC(=O)C2(CCCCC2)NC(=O)[C@H](Cc2ccc(O)c(N)c2)NC1=O` (stereo partly drawn) the IC50 was 200 µM. `CC(C)C[C@@H]1NC(=O)[C@H](CCCC(=O)O)NC(=O)CSC[C@@H](C(N)=O)NC(=O)CCCCNC(=O)[C@H](CC(N)=O)NC(=O)C2(CCCCC2)NC(=O)[C@H](Cc2ccc(O)c(N)c2)NC1=O` ({CH2CO}-[Aad]L[Tyr(3-NH2)][Ac6c]N[Ava]C-NH2; thioether N-7) was tested, and the IC50 was 8.9 µM. `CC(C)C[C@@H]1NC(=O)[C@H](CCCC(=O)O)NC(=O)CSC[C@@H](C(N)=O)NC(=O)CCCCNC(=O)[C@H](CC(N)=O)NC(=O)C2(CCCCC2)NC(=O)[C@H](Cc2ccc(O)c(C(=O)O)c2)NC1=O` ({CH2CO}-[Aad]L[X1][Ac6c]N[Ava]C-NH2; thioether N-7) was tested, and the IC50 was 88 µM. Work on `COc1cc(C[C@@H]2NC(=O)[C@H](CC(C)C)NC(=O)[C@H](CCCC(=O)O)NC(=O)CSC[C@@H](C(N)=O)NC(=O)CCCCNC(=O)[C@H](CC(N)=O)NC(=O)C3(CCCCC3)NC2=O)ccc1O` ({CH2CO}-[Aad]L[Tyr(3-OMe)][Ac6c]N[Ava]C-NH2; thioether N-7) yielded an IC50 of 245 µM. Compound `CC(C)C[C@@H]1NC(=O)[C@H](CC(C(=O)O)C(=O)O)NC(=O)C[S+]([O-])C[C@@H](C(N)=O)NC(=O)CCCCNC(=O)[C@H](CC(N)=O)NC(=O)C2(CCCCC2)NC(=O)[C@H](Cc2ccc(O)c(N)c2)NC1=O` (stereo partly drawn) has an IC50 of 0.058 µM. In the case of `CC(C)C[C@@H]1NC(=O)[C@H](CCCC(=O)O)NC(=O)C[S+]([O-])C[C@H](C(N)=O)NC(=O)CCCCNC(=O)[C@H](CC(N)=O)NC(=O)C2(CCCCC2)NC(=O)[C@H](Cc2ccc(O)c(C(=O)O)c2)NC1=O` (stereo partly drawn), the IC50 is reported as 212 µM. Work on `CC(C)C[C@@H]1NC(=O)[C@H](CCCC(=O)O)NC(=O)C[S+]([O-])C[C@@H](C(N)=O)NC(=O)CCCCNC(=O)[C@H](CC(N)=O)NC(=O)C2(CCCCC2)NC(=O)[C@H](Cc2ccc(O)c(O)c2)NC1=O` (stereo partly drawn) yielded an IC50 of 87 µM. `CC(C)C[C@@H]1NC(=O)[C@H](CCCC(=O)O)NC(=O)C[S+]([O-])C[C@@H](C(N)=O)NC(=O)CCCCNC(=O)[C@H](CC(N)=O)NC(=O)C2(CCCCC2)NC(=O)[C@H](Cc2ccc(O)c([N+](=O)[O-])c2)NC1=O` (stereo partly drawn) showed an IC50 of 25 µM. `CC(C)C[C@@H]1NC(=O)[C@H](CC(C(=O)O)C(=O)O)NC(=O)C[S+]([O-])C[C@@H](C(N)=O)NC(=O)CCNC(=O)[C@H](CC(N)=O)NC(=O)C2(CCCCC2)NC(=O)[C@H](Cc2ccc(O)c(N)c2)NC1=O` (stereo partly drawn) showed an IC50 of 0.36 µM. `CC(C)C[C@@H]1NC(=O)[C@H](CCCC(=O)O)NC(=O)C[S+]([O-])C[C@H](C(N)=O)NC(=O)CCCCNC(=O)[C@H](CC(N)=O)NC(=O)C2(CCCCC2)NC(=O)[C@H](Cc2ccc(O)cc2)NC1=O` (stereo partly drawn) gave an IC50 of 1000 µM. `CC(C)C[C@@H]1NC(=O)[C@H](CCCC(=O)O)NC(=O)CSC[C@@H](C(N)=O)NC(=O)CCCCNC(=O)[C@H](CC(N)=O)NC(=O)C2(CCCCC2)NC(=O)[C@H](Cc2ccc(O)cc2)NC1=O` ({CH2CO}-[Aad]LY[Ac6c]N[Ava]C-NH2; thioether N-7) gave an IC50 of 93 µM. `CC(C)C[C@@H]1NC(=O)[C@H](CC(C(=O)O)C(=O)O)NC(=O)C[S+]([O-])C[C@@H](C(N)=O)NC(=O)[C@H](CC(N)=O)NC(=O)C2(CCCCC2)NC(=O)[C@H](Cc2ccc(O)c(N)c2)NC1=O` (stereo partly drawn) gave an IC50 of 9.7 µM.

The compounds below were run on MDA-MB-453 (assay: cells). Settings: Homo sapiens.
With `CC(C)C[C@@H]1NC(=O)[C@H](CC(C(=O)O)C(=O)O)NC(=O)C[S+]([O-])C[C@@H](C(N)=O)NC(=O)CCCCNC(=O)[C@H](CC(N)=O)NC(=O)C2(CCCCC2)NC(=O)[C@H](Cc2ccc(O)c(N)c2)NC1=O` (stereo partly drawn) the IC50 was 0.019 µM.
